# Experiments:
# Type in all cases: tissue-based
# [1] = molecular target: T1, Muscarinic acetylcholine receptor M1 (Rattus norvegicus, UniProt P08482); assay: Binding affinity at Muscarinic acetylcholine receptor M1 in Rat brain homogenate by [3H]pirenzepine displacement.
# T1 sequence (P08482 whole entry): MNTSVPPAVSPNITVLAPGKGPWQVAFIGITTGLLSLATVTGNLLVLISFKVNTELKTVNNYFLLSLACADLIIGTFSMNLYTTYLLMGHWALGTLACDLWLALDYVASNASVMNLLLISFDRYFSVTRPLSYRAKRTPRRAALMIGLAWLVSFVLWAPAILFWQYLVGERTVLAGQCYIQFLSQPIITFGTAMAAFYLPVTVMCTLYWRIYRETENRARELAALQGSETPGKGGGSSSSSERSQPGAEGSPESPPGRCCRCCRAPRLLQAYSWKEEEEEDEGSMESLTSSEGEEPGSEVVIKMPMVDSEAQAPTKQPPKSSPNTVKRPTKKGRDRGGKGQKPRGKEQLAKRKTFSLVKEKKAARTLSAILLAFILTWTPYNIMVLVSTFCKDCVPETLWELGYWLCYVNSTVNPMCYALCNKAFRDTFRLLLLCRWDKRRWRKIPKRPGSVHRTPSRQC
# [2] = molecular target: T1, Muscarinic acetylcholine receptor M1; assay: Compound is tested for displacement of [3H]pirenzepine at […] in Rat brain homogenate.
# In short: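 Whole rat brain minus cerebellum, homogenised in 10 mM Tris-HCl/320 mM sucrose pH 7.4; 10000g pellet. Binding in 10 mM Tris-HCl with 5 mM MgCl2, […], [3H]pirenzepine 3 nM final, 1 h at 37 °C. Competitor 0.01 nM–100 µM. Filtration through PEI-soaked GF/B filters. At least three experiments in triplicate; Ki from nonlinear curve fitting.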
# [3] = molecular target: Sodium-dependent dopamine transporter (Rattus norvegicus, UniProt P23977); assay: Displacement of [3H]WIN-35428 from the dopamine transporter in rat caudate putamen
# In short: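 Male Sprague-Dawley rat caudate putamen, fresh washed membranes in Krebs-HEPES pH 7.4, 0.5% w/v. Filtration on BSA-soaked GF/B filters. Three experiments in triplicate; Ki from nonlinear least-squares fitting of pooled replicates.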
# Sodium-dependent dopamine transporter, sequence (P23977 whole entry): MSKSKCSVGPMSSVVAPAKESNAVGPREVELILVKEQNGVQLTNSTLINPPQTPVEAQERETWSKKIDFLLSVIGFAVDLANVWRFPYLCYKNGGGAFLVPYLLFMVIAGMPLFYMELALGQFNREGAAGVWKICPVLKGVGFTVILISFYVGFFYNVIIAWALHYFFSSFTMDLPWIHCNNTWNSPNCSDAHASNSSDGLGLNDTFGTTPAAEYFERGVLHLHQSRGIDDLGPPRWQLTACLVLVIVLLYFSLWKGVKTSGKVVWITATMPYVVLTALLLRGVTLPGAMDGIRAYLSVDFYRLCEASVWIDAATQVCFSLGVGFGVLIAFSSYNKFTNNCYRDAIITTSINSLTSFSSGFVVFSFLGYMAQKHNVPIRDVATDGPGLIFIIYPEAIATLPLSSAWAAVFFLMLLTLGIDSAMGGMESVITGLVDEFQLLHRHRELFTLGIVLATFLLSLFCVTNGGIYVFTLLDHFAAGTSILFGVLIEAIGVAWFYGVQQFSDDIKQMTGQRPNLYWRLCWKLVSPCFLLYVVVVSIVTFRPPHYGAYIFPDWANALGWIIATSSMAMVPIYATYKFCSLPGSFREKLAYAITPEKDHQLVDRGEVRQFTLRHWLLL
Structure (SMILES),Ki [1] [nM],Ki [2] [nM],Ki [3] [nM]
CCCCN1C2CCC1CC(OC(c1ccc(F)cc1)c1ccc(F)cc1)C2 (stereo not given),399,–,–
Fc1ccc(CCCN2C3CCC2CC(OC(c2ccc(F)cc2)c2ccc(F)cc2)C3)cc1 (stereo not given),–,686,–
Fc1ccc(CN2C3CCC2CC(OC(c2ccc(F)cc2)c2ccc(F)cc2)C3)cc1 (stereo not given),–,1540,–
Fc1ccc(C(OC2CC3CCC(C2)N3)c2ccc(F)cc2)cc1 (stereo not given),203,–,–
Fc1ccc(C(OC2CC3CCC(C2)N3Cc2cccc3ccccc23)c2ccc(F)cc2)cc1 (stereo not given),1790,–,367
Fc1ccc(C(OC2CC3CCC(C2)N3CCCc2ccccc2)c2ccc(F)cc2)cc1 (stereo not given),–,312,–
Fc1ccc(C(OC2CC3CCC(C2)N3Cc2ccccc2)c2ccc(F)cc2)cc1 (stereo not given),–,1030,–
C=CCCN1C2CCC1CC(OC(c1ccc(F)cc1)c1ccc(F)cc1)C2 (stereo not given),278,–,31.9
O=[N+]([O-])c1ccc(-c2ccc(COCCN3C4CCC3CC(OC(c3ccc(F)cc3)c3ccc(F)cc3)C4)cc2)cc1 (stereo not given),–,460,–
CC[C@H](CN1C2CCC1CC(OC(c1ccc(F)cc1)c1ccc(F)cc1)C2)c1ccccc1 (stereo not given in full),2360,–,228
C[C@@H](CN1C2CCC1CC(OC(c1ccc(F)cc1)c1ccc(F)cc1)C2)c1ccccc1 (stereo not given in full),392,–,477
CC[C@@H](CN1C2CCC1CC(OC(c1ccc(F)cc1)c1ccc(F)cc1)C2)c1ccccc1 (stereo not given in full),1440,–,400
C[C@H](CN1C2CCC1CC(OC(c1ccc(F)cc1)c1ccc(F)cc1)C2)c1ccccc1 (stereo not given in full),1900,–,301
Fc1ccc(C(OC2CC3CCC(C2)N3Cc2ccc(Cl)c(Cl)c2)c2ccc(F)cc2)cc1 (stereo not given),3880,–,392
CC(C)[C@H](N)CN1C2CCC1CC(OC(c1ccc(F)cc1)c1ccc(F)cc1)C2 (stereo not given in full),4020,–,29.5
Fc1ccc(C(OC2CC3CCC(C2)N3C/C=C/c2ccccc2)c2ccc(F)cc2)cc1 (stereo not given),–,401,86.4
Nc1ccc(CCCCN2[C@@H]3CC[C@H]2C[C@@H](OC(c2ccc(F)cc2)c2ccc(F)cc2)C3)cc1,134,–,–
O=[N+]([O-])c1ccc(CCCCN2[C@@H]3CC[C@H]2C[C@@H](OC(c2ccc(F)cc2)c2ccc(F)cc2)C3)cc1,299,–,–
NCCN1[C@@H]2CC[C@H]1C[C@@H](OC(c1ccc(F)cc1)c1ccc(F)cc1)C2,1250,–,13.9
Fc1ccc(C(O[C@H]2C[C@H]3CC[C@@H](C2)N3CCc2c[nH]c3ccccc23)c2ccc(F)cc2)cc1,–,3280,44.6
C=CCN1C2CCC1CC(OC(c1ccc(F)cc1)c1ccc(F)cc1)C2 (stereo not given),177,–,–
CC(C)[C@@H](N)CN1C2CCC1CC(OC(c1ccc(F)cc1)c1ccc(F)cc1)C2 (stereo not given in full),2180,–,56.4
Fc1ccc(C(OC2CC3CCC(C2)N3CC2CC2)c2ccc(F)cc2)cc1 (stereo not given),–,257,–

# Source: ChEMBL document CHEMBL1133588 (J Med Chem, 2000)
